Measurements from article PMC11913021 (Journal of Medicinal Chemistry, 2024).
Where a chain is given by its changes, count along the chain named. Several values for one entry are separate records, joined by “and”; a condition that tells them apart may be missing. Identical values can stand only once.

Legend:
Assay type in all cases: cell-based
wild-type PLD1 = target: T1, wild-type PLD1 (Homo sapiens, UniProt Q13393); experiment: PLD activity assay in wild-type PLD1-transfected cells
T1 sequence (Q13393 1-1036 isoform Q13393-2): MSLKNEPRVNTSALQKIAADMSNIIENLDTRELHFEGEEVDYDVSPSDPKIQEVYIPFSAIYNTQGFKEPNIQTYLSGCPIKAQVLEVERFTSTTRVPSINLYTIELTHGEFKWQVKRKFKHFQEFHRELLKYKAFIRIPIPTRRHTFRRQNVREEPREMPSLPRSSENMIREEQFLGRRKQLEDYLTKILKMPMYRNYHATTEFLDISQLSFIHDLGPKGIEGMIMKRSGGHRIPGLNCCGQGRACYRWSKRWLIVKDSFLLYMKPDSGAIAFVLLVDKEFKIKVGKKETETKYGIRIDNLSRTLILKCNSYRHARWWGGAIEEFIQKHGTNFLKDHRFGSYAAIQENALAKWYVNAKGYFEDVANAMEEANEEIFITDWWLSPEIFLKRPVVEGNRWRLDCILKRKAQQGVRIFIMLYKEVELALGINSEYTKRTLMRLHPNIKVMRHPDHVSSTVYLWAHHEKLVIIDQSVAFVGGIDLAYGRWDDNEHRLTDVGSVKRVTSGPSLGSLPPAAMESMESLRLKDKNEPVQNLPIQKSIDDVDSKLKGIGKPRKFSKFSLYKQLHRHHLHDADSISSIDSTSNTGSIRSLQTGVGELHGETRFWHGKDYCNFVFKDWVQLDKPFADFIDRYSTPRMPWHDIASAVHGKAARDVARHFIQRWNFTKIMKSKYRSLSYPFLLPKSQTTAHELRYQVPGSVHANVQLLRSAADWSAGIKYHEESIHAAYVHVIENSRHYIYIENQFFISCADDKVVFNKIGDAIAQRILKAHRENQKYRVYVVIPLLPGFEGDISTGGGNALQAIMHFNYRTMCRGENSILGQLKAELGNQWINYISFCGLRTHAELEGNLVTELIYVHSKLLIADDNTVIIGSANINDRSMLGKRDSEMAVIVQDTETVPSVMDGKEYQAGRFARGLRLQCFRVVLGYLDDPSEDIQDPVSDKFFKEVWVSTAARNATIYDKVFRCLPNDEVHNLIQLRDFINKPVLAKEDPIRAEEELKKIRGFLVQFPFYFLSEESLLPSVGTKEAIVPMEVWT

A549 cells [1] = experiment: WST-1 cell viability assay, A549; details: read-out: IC50 of viability; A549, WST-1, 48 h
Outline: (§1)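 Cells grown in DMEM or RPMI 1640 with 10% FBS and 1% penicillin/streptomycin at 37 °C, 5% CO2. Seeded at 5 × 10^3 cells/well and held 24 h at 37 °C, then exposed to test compound for 48 h. WST-1 absorbance was read at 450 nm, in triplicate. IC50 was taken as the concentration giving 50% growth inhibition versus control.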

A549 cells [2] = experiment: Transwell migration and invasion assay
Outline: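 Cells at 5 × 10^4 cells/ml in serum-free medium placed in 8 μm pore transwell chambers; for invasion the chambers were Matrigel-precoated. After 24 h, non-migrated cells were swabbed off. Cells on the underside were fixed in 4% PFA for 20 min, stained with crystal violet for 10 min, and counted by light microscopy.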

F789A mutant PLD1 = target: T2, F789A mutant PLD1 (Homo sapiens, UniProt Q13393, F827A); experiment: PLD activity assay in F789A mutant PLD1-transfected cells
T2 sequence (Q13393 1-1036 isoform Q13393-2 F789A): T1 sequence (Q13393 1-1036 isoform Q13393-2) with F789A

Calu6 lung cancer cells = experiment: WST-1 cell viability assay, Calu6; details: read-out: IC50 of viability; Calu6, WST-1, 48 h
Outline: as §1

CD24, CD47, PD-L1, CRT = experiment: Flow cytometry of “don’t eat-me” and “eat-me” signals in A549 cells

N-(3,5-Bis(trifluoromethyl)phenyl)-3-(1H-indol-3-yl)propanamide [3r]
PLD activity (wild-type PLD1): significantly suppressed
IC50 (A549 cells [1]): 18 µM and 18.4 µM
invasion (A549 cells [2]): significantly inhibited
migration (A549 cells [2]): significantly inhibited
PLD activity (F789A mutant PLD1): did not significantly inhibit
IC50 (Calu6 lung cancer cells): 19 µM
expression of “don’t eat-me” signals (CD24, CD47, PD-L1, CRT): reduced
expression of “eat-me” signals (CD24, CD47, PD-L1, CRT): enhanced
